Active and inactive are the calls of the source. The calls are words filed in the database; no cut-off is given here.
Key:
[1] = Chemical stability at pH 4 incubated for 2 hrs; type: physicochemical; details: buffer, pH 4, 2 h
In short: (§1)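 Compound was held in aqueous buffer at the stated pH for 2 h at 37 °C.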

[2] = Chemical stability at pH 6.5 incubated for 2 hrs; type: physicochemical; details: buffer, pH 6.5, 2 h; in short: as §1
[3] = Chemical stability at pH 10 incubated for 2 hrs; type: physicochemical; details: buffer, pH 10, 2 h; in short: as §1
[4] = Clearance in human microsomes; type: ADME, Microsome
[5] = Clearance in mouse hepatocytes assessed per 10 million cells; type: ADME, cell-based, Hepatocyte; details: read-out: CLH
[6] = Clearance in Wistar rat at 1 mg/kg, iv measured upto 24 hrs by LC-MS/MS analysis; type: ADME, organism-based; details: in vivo
In short: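 Male Wistar rats (N = 3 per group) received a single dose. The i.v. dose was 1 mg/kg in NMP/0.9% NaCl 30:70. The p.o. dose was 5 mg/kg in NMP/HPMC/diisooctyl sulfosuccinate 10:90. Blood was taken into K2EDTA from 0.083 (i.v.) or 0.25 h to 24 h. Plasma was assayed by LC-MS/MS and analysed non-compartmentally.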

[7] = Half-life in Wistar rat at 1 mg/kg, iv measured upto 24 hrs by LC-MS/MS analysis; type: ADME, organism-based; details: in vivo
In short: (§2)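 Male Wistar rats, single dose. i.v. in NMP/0.9% NaCl 30:70; p.o. and i.p. in NMP/HPMC/diisooctyl sulfosuccinate 10:90; 3 per i.v./p.o. group, 6 i.p. K2EDTA plasma sampled 0.083–7 h, plus 24 h for i.v./p.o.; brain and CSF at 1, 2, 7 h (i.p. only). LC-MS/MS, noncompartmental analysis.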

[8] = Cmax in Wistar rat at 10 mg/kg, ip measured upto 24 hrs by LC-MS/MS analysis; type: ADME, organism-based; details: in vivo
[9] = Ratio of drug concentration in Wistar rat brain to plasma at 10 mg/kg, ip measured upto 7 hrs by LC-MS/MS analysis; type: ADME, organism-based; in short: as §2
[10] = Ratio of drug concentration in Wistar rat CSF to plasma at 10 mg/kg, ip measured upto 7 hrs by LC-MS/MS analysis; type: ADME, organism-based; in short: as §2
[11] = Unbound brain to plasma partition coefficient of compound in Wistar rat at 10 mg/kg, ip measured upto 7 hrs by LC-MS/MS analysis; type: ADME, organism-based; details: read-out: K(p,uu,brain); in short: as §2
[12] = Genotoxicity in Salmonella typhimurium by Ames test; type: toxicity; details: salmonella enterica subsp. enterica serovar typhimurium
[13] = Average drug concentration in mouse plasma at 30 mg/kg, ip measured after 4 hrs; type: ADME, organism-based; details: in vivo
In short: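 Mice received 3, 10 or 30 mg/kg i.p. The compound was dissolved in DMSO/Tween 80 (1:1) and diluted with 8 parts saline (NaCl/DMSO/TW80 80/10/10). Plasma was taken 4 h after injection and average concentrations reported.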

Monoglyceride lipase = target: T1, Monoglyceride lipase (Rattus norvegicus, UniProt Q8R431); assay: Inhibition of rat MAGL using native substrate by Rapidfire MS assay
T1 sequence (Q8R431 whole entry): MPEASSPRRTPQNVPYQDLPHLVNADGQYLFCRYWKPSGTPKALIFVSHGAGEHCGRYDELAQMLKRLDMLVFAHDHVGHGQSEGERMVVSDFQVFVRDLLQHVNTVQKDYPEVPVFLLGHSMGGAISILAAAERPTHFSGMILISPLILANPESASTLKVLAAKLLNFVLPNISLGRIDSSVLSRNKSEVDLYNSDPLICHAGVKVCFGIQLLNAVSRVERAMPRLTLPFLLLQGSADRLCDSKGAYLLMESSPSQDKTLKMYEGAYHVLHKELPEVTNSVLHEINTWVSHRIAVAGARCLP

[14] = Brain-polar-lipids/water distribution coefficient, LIMBA logD brain of the compound at pH 7.4 incubated for 8 hrs by LIMBA
[15] = target: T2, Monoglyceride lipase (Rattus norvegicus) (UniProt Q8R431); assay: Binding affinity to rat MAGL assessed as dissociation rate constant by SPR analysis
T2 sequence (whole entry): T1 sequence (Q8R431 whole entry)
In short: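 Human or rat MAGL was immobilized by amine coupling without ethanolamine quenching. Runs were done at 18 °C in 10 mM HEPES, 150 mM NaCl, 0.05% P20, 50 µM EDTA, pH 7.4, with 1% DMSO. Single-cycle kinetics used five concentrations, top 1 µM in 2-fold steps, at 30 µL/min, giving kon, koff and Kd.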

LLC-PK1 = assay: Substrate activity at mouse P-gp expressed in LLC-PK1 cells assessed as efflux ratio incubated for 3 hrs; type: cell-based
In short: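 LLC-PK1 porcine kidney cells transfected with human or mouse P-gp, grown as polarized monolayers on filter plates. Compound is dosed apically or basolaterally and transport followed 3 h at 37 °C. Efflux ratio comes from unidirectional Papp; 1 µM zosuquidar defines permeability without P-gp.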

Mus musculus [16] = assay: Upregulation of brain 2-AG level in ip dosed mouse measured after 4 hrs; type: functional, organism-based; details: dose 3-30 mg/kg
In short: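 Mice dosed i.p. in NaCl/DMSO/TW80 (80/10/10): 3, 10 or 30 mg/kg with sacrifice at 4 h, or 30 mg/kg over a 24 h time course. Brain extract 2-AG and AA were measured by LC/MS.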

[17] = target: T3, Monoglyceride lipase (Mus musculus) (UniProt O35678); assay: In vivo receptor occupancy at MAGL receptor in mouse at 30 mg/kg, ip measured after 8 hrs; type: functional, organism-based
T3 sequence (whole entry): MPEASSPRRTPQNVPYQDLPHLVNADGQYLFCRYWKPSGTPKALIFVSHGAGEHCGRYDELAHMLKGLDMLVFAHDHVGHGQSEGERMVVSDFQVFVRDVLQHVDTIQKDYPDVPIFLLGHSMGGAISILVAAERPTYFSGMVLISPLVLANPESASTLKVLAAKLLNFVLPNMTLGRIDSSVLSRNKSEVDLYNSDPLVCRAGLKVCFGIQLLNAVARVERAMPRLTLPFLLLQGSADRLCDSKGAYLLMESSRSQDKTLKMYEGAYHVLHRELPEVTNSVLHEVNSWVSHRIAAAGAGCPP
In short: (§3)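 Mice dosed 30 mg/kg i.p. in NaCl/DMSO/TW80 (80/10/10). Brain proteome was prepared at set time points over 24 h and MAGL occupancy read by activity-based protein profiling.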

[18] = target: T3, Monoglyceride lipase (Mus musculus); assay: In vivo receptor occupancy at MAGL receptor in mouse at 30 mg/kg, ip measured after 16 hrs; type: functional, organism-based; in short: as §3
Mus musculus [19] = assay: Antiinflammatory activity in LPS-induced CD-1 mouse neuroinflammation model assessed as decrease in brain IL-1beta mRNA expression at 30 mg/kg, ip measured after 6 hrs by qRT-PCR analysis; type: functional, organism-based
In short: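 CD-1 mice received NaCl + vehicle, LPS (5 mg/kg) + vehicle, or LPS + inhibitor at 30 mg/kg i.p. The vehicle was NaCl/DMSO/Tween 80, 80/10/10. Mice were killed 6 h after compound dosing. LCN2 and IL1b mRNA in cortical brain lysates were quantified by droplet digital qRT-PCR.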

**Q.** Which results are given for `O=C1CO[C@H]2CCN(C(=O)N3CCC(Cc4ccc(C(F)(F)F)cc4)CC3)C[C@H]2N1` [listing 1 of 2 here]?
**A.** Stability [1]: Stable; Stability [2]: Stable; Stability [3]: Stable; microsomal CLint [4]: < 10 µL/min/mg; hepatocyte CLint [5]: 8.9 µL/min/1e6 cells; clearance [6]: 4.6 mL/min/kg; half-life [7]: 5.1 h; Cmax [8]: 12200 ng/mL; Kp at 7 h [9]: 1.1; Kp at 7 h [10]: 0.017; Kp uu at 7 h [11]: 0.53; Activity [12]: Non-Toxic; Cave [13]: 27.765 µM; IC50 (Monoglyceride lipase): 71 nM; LIMBA logD brain at 8 h [14]: 1.8

**Q.** What does the source list for `O=C1CO[C@H]2CCN(C(=O)N3CCC(Cc4ccc(C(F)(F)F)cc4)CC3)C[C@H]2N1` [listing 2 of 2 here]?
**A.** K [15]: 16.8 10^-3/s; Ratio (LLC-PK1): 4; Activity (Mus musculus [16]): Dose-Dependent Effect; Activity [17]: 92%; Activity [18]: 60%; Activity (Mus musculus [19]): Active

From ChEMBL document CHEMBL6127097, “Structure-Guided Discovery of cis-Hexahydro-pyrido-oxazinones as Reversible, Drug-like Monoacylglycerol Lipase Inhibitors” (J Med Chem, 2024)
